{
  "source": "ChEMBL document CHEMBL1275447",
  "about": "(Antimicrob Agents Chemother, 2008)",
  "key": {"[1]": {"test": "Cmax in Pseudomonas aeruginosa ATCC 27853 infected neutropenic ICR mouse at 5.5, 2.25, 4.5, 4.5, 4.5, 4.5, 0.75, and 0.375 mg/kg given at 0, 0.5, 1.5, 2.5, 3.5, 4.5, 6, and 7.5 h over 24 h", "format": "ADME, organism-based", "parameters": "dose 0.375 mg/kg", "conditions": "in vivo"}, "[2]": {"test": "fT>MIC in neutropenic mouse infected with Pseudomonas aeruginosa isolate 906 at 500 mg administered as 1 hr infusion", "format": "functional", "in_short": "(§1)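 Free-drug time above MIC simulated from one-compartment mouse serum PK (25.2% protein binding). The mice were cyclophosphamide-neutropenic and uranyl nitrate-renally impaired. Regimen was subcutaneous 10, 15, 2.5, 1.25, 0.5, 0.25 mg/kg at 0, 0.5, 2.5, 4, 5.5, 7 h, repeated every 8 h over 24 h.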"}, "[3]": {"test": "fT>MIC in human infected with Pseudomonas aeruginosa isolate 936 at 500 mg administered as 1 hr infusion", "format": "functional"}, "[4]": {"test": "Elimination rate constant in Pseudomonas aeruginosa ATCC 27853 infected neutropenic ICR mouse at 50 mg/kg, sc administered as single dose 2 hrs postinfection", "format": "ADME, organism-based", "parameters": "dose 50 mg/kg, route subcutaneous", "conditions": "in vivo", "in_short": "(§2)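 Neutropenic mice (cyclophosphamide ip 150 and 100 mg/kg, 4 and 1 days before inoculation) with uranyl nitrate 5 mg/kg ip 3 days before, for renal impairment. Thigh infection with ATCC 27853 at 10⁶ CFU/ml, 0.1 ml per thigh. Single sc doses 2 h later. Intracardiac blood from 6–12 mice per time point, eight time points over 4 h. Serum assayed by HPLC (linear 0.5–40 μg/ml). One-compartment first-order fit.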"}, "[5]": {"system": "Pseudomonas aeruginosa", "test": "Antibacterial activity against Pseudomonas aeruginosa isolate 1029 by microdilution method", "format": "functional"}, "[6]": {"system": "Pseudomonas aeruginosa", "test": "Antibacterial activity against Pseudomonas aeruginosa isolate 988 by microdilution method", "format": "functional"}, "[7]": {"system": "Pseudomonas aeruginosa", "test": "Antibacterial activity against Pseudomonas aeruginosa isolate 1055 by microdilution method", "format": "functional"}, "[8]": {"system": "Pseudomonas aeruginosa", "test": "Antibacterial activity against Pseudomonas aeruginosa isolate 979 by microdilution method", "format": "functional"}, "[9]": {"system": "Pseudomonas aeruginosa", "test": "Antibacterial activity against Pseudomonas aeruginosa isolate 1062 by microdilution method", "format": "functional"}, "[10]": {"test": "fT>MIC in human infected with Pseudomonas aeruginosa isolate 979 at 500 mg administered as 1 hr infusion", "format": "functional"}, "[11]": {"test": "fT>MIC in neutropenic mouse infected with Pseudomonas aeruginosa isolate 944 at 500 mg administered as 1 hr infusion", "format": "functional", "in_short": "as §1"}, "[12]": {"test": "fT>MIC in neutropenic mouse infected with Pseudomonas aeruginosa isolate 1060 at 500 mg administered as 1 hr infusion", "format": "functional", "in_short": "as §1"}, "[13]": {"test": "fT>MIC in neutropenic mouse infected with Pseudomonas aeruginosa isolate 993 at 500 mg administered as 4 hr infusion", "format": "functional", "in_short": "(§3)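 Mouse fT>MIC was modelled with first-order one-compartment serum PK and 25.2% binding. Mice were neutropenic (cyclophosphamide) with uranyl nitrate renal impairment. Subcutaneous doses were 5.5, 2.25, 4.5, 4.5, 4.5, 4.5, 0.75, 0.375 mg/kg at 0, 0.5, 1.5, 2.5, 3.5, 4.5, 6, 7.5 h per 8-h interval over 24 h.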"}, "[14]": {"test": "AUC (0 to 24 hrs) in Pseudomonas aeruginosa ATCC 27853 infected neutropenic ICR mouse at 50 mg/kg, sc administered as single dose 2 hrs postinfection", "format": "ADME, organism-based", "parameters": "time < 24 hr, dose 50 mg/kg, route subcutaneous", "conditions": "plasma", "in_short": "as §2"}, "[15]": {"test": "fT>MIC in neutropenic mouse thigh infection model at 4 to 8 ug/ml after 24 hrs", "format": "functional", "in_short": "as §1"}, "[16]": {"test": "fT>MIC in neutropenic mouse infected with Pseudomonas aeruginosa isolate 1005 at 500 mg administered as 4 hr infusion", "format": "functional"}, "[17]": {"test": "Tmax in Pseudomonas aeruginosa ATCC 27853 infected neutropenic ICR mouse at 50 mg/kg, sc administered as single dose 2 hrs postinfection by HPLC", "format": "ADME, organism-based", "parameters": "dose 50 mg/kg, route subcutaneous", "conditions": "in vivo", "in_short": "as §2"}, "[18]": {"test": "fT>MIC in neutropenic mouse infected with Pseudomonas aeruginosa isolate 1029 at 500 mg administered as 1 hr infusion", "format": "functional"}, "[19]": {"test": "fT>MIC in human infected with Pseudomonas aeruginosa isolate 1029 at 500 mg administered as 4 hr infusion", "format": "functional"}, "[20]": {"test": "fT>MIC in neutropenic mouse infected with Pseudomonas aeruginosa isolate 993 at 500 mg administered as 1 hr infusion", "format": "functional", "in_short": "as §1"}, "[21]": {"test": "fT>MIC in neutropenic mouse infected with Pseudomonas aeruginosa isolate 1052 at 500 mg administered as 4 hr infusion", "format": "functional", "in_short": "as §3"}, "[22]": {"test": "fT>MIC in neutropenic mouse infected with Pseudomonas aeruginosa isolate 1036 at 500 mg administered as 1 hr infusion", "format": "functional"}, "[23]": {"test": "fT>MIC in human infected with Pseudomonas aeruginosa isolate 869 at 500 mg administered as 4 hr infusion", "format": "functional"}, "[24]": {"test": "fT>MIC in human infected with Pseudomonas aeruginosa isolate 1055 at 500 mg administered as 1 hr infusion", "format": "functional"}, "[25]": {"test": "fT>MIC in neutropenic mouse infected with Pseudomonas aeruginosa isolate 1050 at 500 mg administered as 1 hr infusion", "format": "functional", "in_short": "as §1"}, "[26]": {"test": "fT>MIC in neutropenic mouse infected with Pseudomonas aeruginosa isolate 936 at 500 mg administered as 4 hr infusion", "format": "functional", "in_short": "as §3"}, "[27]": {"test": "Cmax in healthy human at 500 mg administered as as 4 hr infusion", "format": "ADME, organism-based", "parameters": "dose 500 mg", "conditions": "in vivo, iv"}, "[28]": {"test": "fT>MIC in human infected with Pseudomonas aeruginosa isolate 1058 at 500 mg administered as 1 hr infusion", "format": "functional"}, "[29]": {"test": "fT>MIC in neutropenic mouse infected with Pseudomonas aeruginosa isolate 1062 at 500 mg administered as 1 hr infusion", "format": "functional", "in_short": "as §1"}, "[30]": {"test": "AUC (0 to 24 hrs) in Pseudomonas aeruginosa ATCC 27853 infected neutropenic ICR mouse at 10 mg/kg, sc administered as single dose 2 hrs postinfection", "format": "ADME, organism-based", "parameters": "time < 24 hr, dose 10 mg/kg, route subcutaneous", "conditions": "plasma", "in_short": "as §2"}, "[31]": {"test": "fT>MIC in neutropenic mouse infected with Pseudomonas aeruginosa isolate 1036 at 500 mg administered as 4 hr infusion", "format": "functional", "in_short": "as §3"}, "[32]": {"test": "Elimination rate constant in Pseudomonas aeruginosa ATCC 27853 infected neutropenic ICR mouse at 150 mg/kg, sc administered as single dose 2 hrs postinfection", "format": "ADME, organism-based", "parameters": "dose 150 mg/kg, route subcutaneous", "conditions": "in vivo", "in_short": "as §2"}, "[33]": {"test": "fT>MIC in human infected with Pseudomonas aeruginosa isolate 1036 at 500 mg administered as 1 hr infusion", "format": "functional"}, "[34]": {"system": "Pseudomonas aeruginosa", "test": "Antibacterial activity against Pseudomonas aeruginosa isolate 968 by microdilution method", "format": "functional"}, "[35]": {"test": "fT>MIC in neutropenic mouse infected with Pseudomonas aeruginosa isolate 979 at 500 mg administered as 1 hr infusion", "format": "functional", "in_short": "as §1"}, "[36]": {"system": "Pseudomonas aeruginosa", "test": "Antibacterial activity against Pseudomonas aeruginosa isolate 1006 by microdilution method", "format": "functional"}, "[37]": {"system": "Pseudomonas aeruginosa", "test": "Antibacterial activity against Pseudomonas aeruginosa at 2 times MIC", "format": "functional, organism-based", "in_short": "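Time-kill in cation-adjusted Mueller-Hinton broth. Inoculum from overnight culture set to 0.5 McFarland, final 10⁶ CFU/ml, 37°C in ambient air for 24 h. 1×, 2× and 7× MIC plus drug-free controls. Samples taken at 0, 2, 4, 6, 12 and 24 h and plated on sheep blood agar. Detection limit 10² CFU/ml.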"}, "[38]": {"system": "Pseudomonas aeruginosa", "test": "Antibacterial activity against Pseudomonas aeruginosa isolate 944 by microdilution method", "format": "functional", "in_short": "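CLSI broth microdilution in cation-adjusted Mueller-Hinton broth (20–25 mg/liter Ca, 10–12.5 mg/liter Mg). Standard inoculum 10⁵ CFU/ml, incubated in ambient air. Clinical hospital isolates.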"}},
  "note": "Active and inactive are the calls of the source. The rule behind the calls is not given here.",
  "data": [
    {"smiles": "C[C@@H](O)[C@H]1C(=O)N2C(C(=O)O)=C(S[C@@H]3CN[C@H](CNS(N)(=O)=O)C3)[C@H](C)[C@H]12", "note": "[DORIPENEM]", "values": [
      {"measurement": "Cmax", "setting": "[1]", "value": 7990, "unit": "ng/mL"},
      {"measurement": "fT>MIC", "setting": "[2]", "value": 42.5, "unit": "%"},
      {"measurement": "fT>MIC", "setting": "[3]", "value": 17.5, "unit": "%"},
      {"measurement": "k el at 2 h", "setting": "[4]", "value": 0.000567, "unit": "s⁻¹"},
      {"measurement": "MIC", "setting": "[5]", "value": 0.125, "unit": "µg/mL"},
      {"measurement": "MIC", "setting": "[6]", "value": 8, "unit": "µg/mL"},
      {"measurement": "MIC", "setting": "[7]", "value": 0.5, "unit": "µg/mL"},
      {"measurement": "MIC", "setting": "[8]", "value": 2, "unit": "µg/mL"},
      {"measurement": "MIC", "setting": "[9]", "value": 0.5, "unit": "µg/mL"},
      {"measurement": "fT>MIC", "setting": "[10]", "value": 40, "unit": "%"},
      {"measurement": "fT>MIC", "setting": "[11]", "value": 30, "unit": "%"},
      {"measurement": "fT>MIC", "setting": "[12]", "value": 30, "unit": "%"},
      {"measurement": "fT>MIC", "setting": "[13]", "value": 100, "unit": "%"},
      {"measurement": "AUC(0-t) at 24 h", "setting": "[14]", "value": 62400, "unit": "ng·h/mL"},
      {"measurement": "fT>MIC", "setting": "[15]", "value": 20, "unit": "%"},
      {"measurement": "fT>MIC", "setting": "[16]", "value": 82.5, "unit": "%"},
      {"measurement": "Tmax", "setting": "[17]", "value": 22.8, "unit": "min"},
      {"measurement": "fT>MIC", "setting": "[18]", "value": 100, "unit": "%"},
      {"measurement": "fT>MIC", "setting": "[19]", "value": 100, "unit": "%"},
      {"measurement": "fT>MIC", "setting": "[20]", "value": 100, "unit": "%"},
      {"measurement": "fT>MIC", "setting": "[21]", "value": 82.5, "unit": "%"},
      {"measurement": "fT>MIC", "setting": "[22]", "value": 42.5, "unit": "%"},
      {"measurement": "fT>MIC", "setting": "[23]", "value": 100, "unit": "%"},
      {"measurement": "fT>MIC", "setting": "[24]", "value": 72.5, "unit": "%"},
      {"measurement": "fT>MIC", "setting": "[25]", "value": 30, "unit": "%"},
      {"measurement": "fT>MIC", "setting": "[26]", "value": 0, "unit": "%"},
      {"measurement": "Cmax", "setting": "[27]", "value": 7790, "unit": "ng/mL"},
      {"measurement": "fT>MIC", "setting": "[28]", "value": 40, "unit": "%"},
      {"measurement": "fT>MIC", "setting": "[29]", "value": 75, "unit": "%"},
      {"measurement": "AUC(0-t) at 24 h", "setting": "[30]", "value": 13500, "unit": "ng·h/mL"},
      {"measurement": "fT>MIC", "setting": "[31]", "value": 70, "unit": "%"},
      {"measurement": "k el at 2 h", "setting": "[32]", "value": 0.000433, "unit": "s⁻¹"},
      {"measurement": "fT>MIC", "setting": "[33]", "value": 40, "unit": "%"},
      {"measurement": "MIC", "setting": "[34]", "value": 16, "unit": "µg/mL"},
      {"measurement": "fT>MIC", "setting": "[35]", "value": 42.5, "unit": "%"},
      {"measurement": "MIC", "setting": "[36]", "value": 8, "unit": "µg/mL"},
      {"measurement": "Activity", "setting": "[37]", "value": "inactive"},
      {"measurement": "MIC", "setting": "[38]", "value": 4, "unit": "µg/mL"}
    ]}
  ]
}
